Experimental data as given in ChEMBL document CHEMBL1127745, “Synthesis, resolution, and SAR of (+/-)-2-amino-N-methyl-alpha-(3-methyl-2-thienyl)benzeneethanamine++ + and related analogs as noncompetitive NMDA antagonists with neuroprotective properties” (J Med Chem, 1994).

Key:
Rattus norvegicus [1] = assay: Evaluated for reduction of NMDA-induced necrosis volume at 30 mg/kg subcutaneous dose in rats.; type: functional
How it was run: (§1)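 Male Sprague-Dawley rats (280-310 g) under chloral hydrate (400 mg/kg ip). Unilateral dorsal hippocampal CA1 lesion made by stereotaxic infusion of NMDA 20 nmol over 5 min. Drugs given sc or ip 1 h before infusion. Brains perfusion-fixed at 7 days and cresyl violet-stained; lesion volume measured by image analysis. n = 4 per group, compared with control by t-test.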

Glutamate NMDA receptor = assay: Inhibition against NMDA receptor by displacement of [3H]TCP binding from rat cortical membranes; type: cell membranes, Membrane
Rattus norvegicus [2] = assay: Evaluated for reduction of NMDA-induced necrosis at 100 mg/kg subcutaneous dose in rats.; type: functional; how it was run: as §1
Rattus norvegicus [3] = assay: Evaluated for reduction of NMDA-induced necrosis at 30 mg/kg subcutaneous dose in rats.; type: functional; how it was run: as §1
Mus musculus = assay: Effective dose required for 50% inhibition of clonic seizures in mice induced by racemic NMDLA when administered intraperitoneally; type: functional; conditions: ip
How it was run: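 Swiss Webster mice, 10 per group, dosed ip with drug in distilled water 0.5 h before N-methyl-D,L-aspartic acid 350 mg/kg sc. Each mouse observed 30 min for clonic seizures lasting at least 3 s; protection means no seizure in that time. Controls received vehicle. ED50 taken at time of peak effect from three or more doses, Litchfield-Wilcoxon method.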

Rattus norvegicus [4] = assay: Evaluated for reduction of NMDA-induced necrosis volume at 100 mg/kg subcutaneous dose in rats.; type: functional; how it was run: as §1
Rattus norvegicus [5] = assay: Evaluated for reduction of NMDA-induced necrosis at 0.7 mg/kg intraperitoneal dose in rats.; type: functional; how it was run: as §1
Rattus norvegicus [6] = assay: Reduction of photochemically induced cerebral focal ischemia in rat was evaluated by using compound at 3 mg/kg intravenous dose; type: functional
How it was run: (§2)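 Male rats (300-350 g) under halothane (3 vol% induction, 1.2 vol% maintenance in O2). Rose Bengal (5 mg in 1 mL) infused through the femoral vein, then thrombotic focal cortical ischemia induced photochemically with light. Drug given iv 30 min after ischemia to groups of 5-7 rats. Infarct volume (mm3) measured by image analysis of cresyl violet-stained 20-µm sections.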

Rattus norvegicus [7] = assay: Evaluated for reduction of NMDA-induced necrosis volume at 7.0 mg/kg intraperitoneally dose in rats.; type: functional; conditions: route intraperitoneal; how it was run: as §1
Rattus norvegicus [8] = assay: Evaluated for reduction of NMDA-induced necrosis at 7.0 mg/kg intraperitoneal dose in rats.; type: functional; how it was run: as §1
Rattus norvegicus [9] = assay: Evaluated for reduction of NMDA-induced necrosis volume at 0.7 mg/kg intraperitoneally dose in rats.; type: functional; conditions: route intraperitoneal; how it was run: as §1
Gerbillinae [10] = assay: Percent reduction of carotid artery Carotid artery occlusion-induced hippocampal damage at 5 mg/kg intraperitoneal dose.; type: functional, Hippocampus
How it was run: (§3)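 Male Mongolian gerbils (65-75 g, n = 14-15) under halothane (2.6 vol% induction, 1.2 vol% maintenance in N2:O2 2:1). Forebrain ischemia by bilateral 5-min carotid occlusion with reperfusion. Drug given ip 15 min before or 15 min after occlusion. CA1 cell necrosis rated on a 0-4 scale (0 none to 4 all CA1 cells). Group means compared by t-test.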

Gerbillinae [11] = assay: Carotid artery occlusion-induced hippocampal damage was evaluated by using control 15 min before carotid occlusion at 5 mg/kg intraperitoneal dose.; type: functional, Hippocampus; how it was run: as §3
Gerbillinae [12] = assay: Carotid artery occlusion-induced hippocampal damage was evaluated by using compound 15 min before carotid occlusion at 5 mg/kg intraperitoneal dose.; type: functional, Hippocampus; how it was run: as §3
Rattus norvegicus [13] = assay: Percent change in reduction of photochemically induced cerebral focal ischemia in control and treated rat at 3 mg/kg intravenous dose; type: functional; how it was run: as §2
Rattus norvegicus [14] = assay: Evaluated for reduction of NMDA-induced necrosis volume at 2.0 mg/kg intraperitoneally dose in rats.; type: functional; conditions: route intraperitoneal; how it was run: as §1
Rattus norvegicus [15] = assay: Evaluated for reduction of NMDA-induced necrosis at 2.0 mg/kg intraperitoneal dose in rats.; type: functional; how it was run: as §1
Rattus norvegicus [16] = assay: Reduction of photochemically induced cerebral focal ischemia in rat was evaluated by using control at 3 mg/kg intravenous dose; type: functional; how it was run: as §2
Rattus norvegicus [17] = assay: Percent change in reduction of photochemically induced cerebral focal ischemia in control and treated rat at 0.3 mg/kg intravenous dose; type: functional; how it was run: as §2
Rattus norvegicus [18] = assay: Reduction of photochemically induced cerebral focal ischemia in rat was evaluated at 0.1 mg/kg intravenous dose; type: functional; how it was run: as §2
Rattus norvegicus [19] = assay: Percent change in reduction of photochemically induced cerebral focal ischemia in control and treated rat at 1.0 mg/kg intravenous dose; type: functional; how it was run: as §2
Rattus norvegicus [20] = assay: Reduction of photochemically induced cerebral focal ischemia in rat was evaluated at 1.0 mg/kg intravenous dose; type: functional; how it was run: as §2
Gerbillinae [21] = assay: Carotid artery occlusion-induced hippocampal damage was evaluated by using compound 15 min before carotid occlusion at 30 mg/kg intraperitoneal dose.; type: functional, Hippocampus; how it was run: as §3
Gerbillinae [22] = assay: Percent reduction of carotid artery occlusion-induced hippocampal damage at 30 mg/kg intraperitoneal dose.; type: functional, Hippocampus; how it was run: as §3
Gerbillinae [23] = assay: Percent reduction Carotid artery occlusion-induced hippocampal damage at 30 mg/kg intraperitoneal dose.; type: functional, Hippocampus; how it was run: as §3
Gerbillinae [24] = assay: Carotid artery occlusion-induced hippocampal damage was evaluated 15 min after carotid occlusion 50 mg/kg intraperitoneal dose; type: functional, Hippocampus; how it was run: as §3
Gerbillinae [25] = assay: Carotid artery occlusion-induced hippocampal damage was evaluated by using compound 15 min before carotid occlusion at 30 mg/kg intraperitoneal dose; type: functional, Hippocampus; how it was run: as §3
Rattus norvegicus [26] = assay: Percent change in reduction of photochemically induced cerebral focal ischemia in control and treated rat at 10 mg/kg intravenous dose; type: functional; how it was run: as §2
Gerbillinae [27] = assay: Carotid artery occlusion-induced hippocampal damage was evaluated 15 min after carotid occlusion 10 mg/kg intraperitoneal dose; type: functional, Hippocampus; how it was run: as §3
Rattus norvegicus [28] = assay: Reduction of photochemically induced cerebral focal ischemia in rat was evaluated at 10 mg/kg intravenous dose; type: functional; how it was run: as §2
Gerbillinae [29] = assay: Percent reduction Carotid artery occlusion-induced hippocampal damage at 10 mg/kg intraperitoneal dose.; type: functional, Hippocampus; how it was run: as §3
Rattus norvegicus [30] = assay: Reduction of photochemically induced cerebral focal ischemia in rat was evaluated at 3.0 mg/kg intravenous dose; type: functional; how it was run: as §2
Gerbillinae [31] = assay: Carotid artery occlusion-induced hippocampal damage was evaluated 15 min after carotid occlusion 30 mg/kg intraperitoneal dose; type: functional, Hippocampus; how it was run: as §3
Rattus norvegicus [32] = assay: Reduction of photochemically induced cerebral focal ischemia in rat was evaluated at 0.3 mg/kg intravenous dose; type: functional; how it was run: as §2
Gerbillinae [33] = assay: Percent reduction Carotid artery occlusion-induced hippocampal damage at 50 mg/kg intraperitoneal dose.; type: functional, Hippocampus; how it was run: as §3
Rattus norvegicus [34] = assay: Reduction of photochemically induced cerebral focal ischemia in rat was evaluated 3.0 mg/kg intravenous dose; type: functional; how it was run: as §2
Gerbillinae [35] = assay: Carotid artery occlusion-induced hippocampal damage was evaluated 15 min before carotid occlusion at 60 mg/kg intraperitoneal dose.; type: functional, Hippocampus; how it was run: as §3
Rattus norvegicus [36] = assay: Percent change in reduction of photochemically induced cerebral focal ischemia in control and treated rat at 20 mg/kg intravenous dose; type: functional; how it was run: as §2
Gerbillinae [37] = assay: Carotid artery occlusion-induced hippocampal damage was evaluated 15 min before carotid occlusion at 30 mg/kg intraperitoneal dose.; type: functional, Hippocampus; how it was run: as §3
Rattus norvegicus [38] = assay: Reduction of photochemically induced cerebral focal ischemia in rat was evaluated 10.0 mg/kg intravenous dose; type: functional; how it was run: as §2
Rattus norvegicus [39] = assay: Percent change in reduction of photochemically induced cerebral focal ischemia in control and treated rat at 3.0 mg/kg intravenous dose; type: functional; how it was run: as §2
Rattus norvegicus [40] = assay: Reduction of photochemically induced cerebral focal ischemia in rat was evaluated at 20.0 mg/kg intravenous dose; type: functional; how it was run: as §2
Gerbillinae [41] = assay: Carotid artery occlusion-induced hippocampal damage was evaluated 15 min after carotid occlusion 60 mg/kg intraperitoneal dose; type: functional, Hippocampus; how it was run: as §3

CCNC(Cc1ccccc1N)c1sccc1C.Cl (stereo not given)
Volume (Rattus norvegicus [1]): 0.059 µM
IC50 (Glutamate NMDA receptor): 43 nM
Reduction (Rattus norvegicus [2]): 95%
Reduction (Rattus norvegicus [3]): 67%
ED50 (Mus musculus): 6.4 mg/kg
Volume (Rattus norvegicus [4]): 0.0098 µM

CNC(Cc1ccc(Cl)cc1N)c1sccc1C.Cl (stereo not given)
IC50 (Glutamate NMDA receptor): 18000 nM
ED50 (Mus musculus): ≥ 60 mg/kg

CNc1ccccc1CC(NC)c1sccc1C.Cl (stereo not given)
IC50 (Glutamate NMDA receptor): 3800 nM
ED50 (Mus musculus): > 60 mg/kg

CNC(Cc1cc(Cl)ccc1N)c1sccc1C (stereo not given)
IC50 (Glutamate NMDA receptor): 25 nM
ED50 (Mus musculus): ≥ 30 mg/kg

CNC(Cc1ccccc1N)c1cccs1.Cl (stereo not given)
ED50 (Mus musculus): > 60 mg/kg

O=C(O)C1CN(CCCP(=O)(O)O)CCN1 (stereo not given)
IC50 (Glutamate NMDA receptor): > 100000 nM

CNc1ccccc1CC(c1sccc1C)N(C)C (stereo not given)
ED50 (Mus musculus): > 60 mg/kg

Cc1ccsc1C(N)Cc1ccccc1N.Cl (stereo not given)
IC50 (Glutamate NMDA receptor): 4000 nM
ED50 (Mus musculus): 19 mg/kg

CNC(Cc1ccc(C(F)(F)F)cc1N)c1sccc1C (stereo not given)
IC50 (Glutamate NMDA receptor): > 10000 nM

C[C@]12N[C@H](Cc3ccccc31)c1ccccc12 [DIZOCILPINE]
Reduction (Rattus norvegicus [5]): <44%
Treated (Rattus norvegicus [6]): 52
Volume (Rattus norvegicus [7]): 0.0025 µM
Reduction (Rattus norvegicus [8]): <98%
Volume (Rattus norvegicus [9]): 0.1 µM
Reduction (Gerbillinae [10]): <22%
Control (Gerbillinae [11]): 1.05
ED50 (Mus musculus): 0.38 mg/kg
Treated (Gerbillinae [12]): 0.8
Change (Rattus norvegicus [13]): -24%
Volume (Rattus norvegicus [14]): 0.01 µM
Reduction (Rattus norvegicus [15]): <94%
Control (Rattus norvegicus [16]): 68

CNC(Cc1ccccc1N)c1sccc1C.Cl (stereo in doubt; (+)3a)
Change (Rattus norvegicus [17]): 13%
Treated (Rattus norvegicus [18]): 59
IC50 (Glutamate NMDA receptor): 180 nM
Change (Rattus norvegicus [19]): 14%
Treated (Rattus norvegicus [20]): 67
Treated (Gerbillinae [21]): 1.5
Reduction (Gerbillinae [22]): 51%

CCCNC(Cc1ccccc1N)c1sccc1C.Cl (stereo not given)
IC50 (Glutamate NMDA receptor): 130 nM
ED50 (Mus musculus): 14.1 mg/kg

CNC(Cc1ccccc1N)c1sccc1C.Cl (stereo in doubt; 3a)
Change (Rattus norvegicus [17]): 0%
Reduction (Gerbillinae [23]): 26%
Treated (Gerbillinae [24]): 2.13
Treated (Gerbillinae [25]): 0.3
Change (Rattus norvegicus [26]): 6%
IC50 (Glutamate NMDA receptor): 350 nM
Reduction (Rattus norvegicus [2]): 68%
Treated (Gerbillinae [27]): 2.8
Change (Rattus norvegicus [19]): -27%
Treated (Rattus norvegicus [20]): 57
Treated (Rattus norvegicus [28]): 86
ED50 (Mus musculus): 27.8 mg/kg
Change (Rattus norvegicus [13]): -16%
Reduction (Gerbillinae [29]): 2%
Reduction (Gerbillinae [22]): 75%
Treated (Rattus norvegicus [30]): 63
Treated (Gerbillinae [31]): 2.13
Treated (Rattus norvegicus [32]): 72
Reduction (Gerbillinae [33]): 18%
Volume (Rattus norvegicus [4]): 0.057 µM

CNC(Cc1ccccc1N)c1sccc1C.Cl (single isomer, unassigned; (-))
Treated (Rattus norvegicus [34]): 73
Treated (Gerbillinae [35]): 0.9
Change (Rattus norvegicus [36]): 13%
Treated (Gerbillinae [37]): 2.8
Treated (Rattus norvegicus [38]): 93
Change (Rattus norvegicus [39]): 6%
IC50 (Glutamate NMDA receptor): 57000 nM
Treated (Rattus norvegicus [40]): 79
Treated (Gerbillinae [41]): 3.3
Change (Rattus norvegicus [19]): 7%
Treated (Rattus norvegicus [20]): 66
Reduction (Gerbillinae [22]): 32%

Cc1ccsc1C(Cc1ccccc1N(C)C)N(C)C (stereo not given)
IC50 (Glutamate NMDA receptor): 330 nM
ED50 (Mus musculus): > 60 mg/kg

CNC(Cc1ccccc1N)c1ccc(C)s1 (stereo not given)
IC50 (Glutamate NMDA receptor): 5200 nM
ED50 (Mus musculus): > 60 mg/kg

CNC(Cc1cc(Br)ccc1N)c1sccc1C (stereo not given)
IC50 (Glutamate NMDA receptor): 45 nM
ED50 (Mus musculus): > 5 mg/kg

Cc1ccsc1C(Cc1ccccc1N)N(C)C (stereo not given)
IC50 (Glutamate NMDA receptor): 370 nM
ED50 (Mus musculus): > 60 mg/kg
